The record followed here is ChEMBL document CHEMBL1124904, “7-Oxabicyclo[2.2.1]heptyl carboxylic acids as thromboxane A2 antagonists: aza omega-chain analogues” (J Med Chem, 1990).

Each structure is given as a SMILES string.

Usually Inhibition stands for the relative decrease from the control value, in per cent. A word on the Kd: it is the concentration at which binding is half-saturated. Read a high Kd as a looser complex.

For experiment [1], the species on record is Homo sapiens. The experiment in a line: Ability to inhibit platelet aggregation of human platelet-rich plasma (PRP) induced by 800 uM of AA-IPA (arachidonic acid). The class given is functional. As to conditions: read-out: I50. The procedure, abridged:
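Human platelet-rich plasma; aggregation triggered by arachidonic acid at 800 μM. Test acids were also checked against ADP (20 μM)-induced aggregation. I50 taken as the concentration inhibiting aggregation.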

Experiment [2] is filed under the species Cavia porcellus. In words: Evaluated for its potency in Guinea pig trachea (GPT) spirals in the presence of increasing concentrations. The class given is functional. The procedure, abridged:
(§1)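 Guinea pig tracheal spirals contracted by U-46,619 in cumulative dose-response curves, repeated with increasing antagonist concentrations; Kb from analysis of the rightward shift.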

Experiment [3] deals with Cavia porcellus. In words: Evaluated for the percent inhibition of arachidonate-induced hypertension resulting in decreases in blood pressure at 60 min after dosing (0.1 mg/kg iv) in anesthetized guinea pig. Type of experiment: functional. The procedure, abridged:
(§2)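 Anesthetized guinea pig dosed iv with antagonist at 0.1 mg/kg (some at 1.0 mg/kg). Arachidonic acid 0.5 mg/kg iv given as challenge 3 or 60 min later. Airway resistance, dynamic compliance and blood pressure recorded; percent inhibition of each response.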

Experiment [4] has as its system Cavia porcellus. In words: Evaluated for the percent inhibition of arachidonate-induced air-way resistance at 3 min after dosing (0.1 mg/kg iv) in anesthetized guinea pig. The class given is functional. The procedure, abridged:
as §2

Experiment [5] deals with Cavia porcellus. The experiment in a line: Evaluated for the percent inhibition of arachidonate-induced air-way resistance at 60 min after dosing (0.1 mg/kg iv) in anesthetized guinea pig. Type of experiment: functional. The procedure, abridged: as §2
The subject of experiment [6] is Cavia porcellus. In words: Evaluated for the percent inhibition of arachidonate-induced dynamic compliance at 60 min after dosing (0.1 mg/kg iv) in anesthetized guinea pig. The class given is functional. Summed up:
as §2

Experiment [7] deals with Cavia porcellus. In words: Evaluated for the percent inhibition of arachidonate-induced hypertension resulting in decreases in blood pressure at 3 min after dosing (0.1 mg/kg iv) in anesthetized guinea pig. Type of experiment: functional. The procedure, abridged: as §2
For experiment [8], the species on record is Homo sapiens. The experiment in a line: Evaluated for ability to inhibit platelet aggregation of human platelet-rich plasma (PRP) induced by 11.9-epoxymethano-PGH2. Type of experiment: functional. Particulars: read-out: I50. Summed up:
(§3)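 Human PRP aggregation induced by U-46,619 (11,9-epoxymethano-PGH2, stable PGH2/TxA2 mimic) at 5 or 10 μM; I50 reported. Values are single determinations unless otherwise noted.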

The species entered for experiment [9] is Rattus norvegicus. The experiment in a line: Evaluated for its potency Rat aorta (RA) strips in the presence of increasing concentrations. The class given is functional. Summed up: (§4)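 Rat aortic strips contracted by U-46,619 in cumulative dose-response curves, repeated with increasing antagonist concentrations; Kb from analysis of the rightward shift.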

Another experiment concerns the target T1, Thromboxane A2 receptor (Homo sapiens, UniProt P21731).
T1 sequence (P21731 whole entry): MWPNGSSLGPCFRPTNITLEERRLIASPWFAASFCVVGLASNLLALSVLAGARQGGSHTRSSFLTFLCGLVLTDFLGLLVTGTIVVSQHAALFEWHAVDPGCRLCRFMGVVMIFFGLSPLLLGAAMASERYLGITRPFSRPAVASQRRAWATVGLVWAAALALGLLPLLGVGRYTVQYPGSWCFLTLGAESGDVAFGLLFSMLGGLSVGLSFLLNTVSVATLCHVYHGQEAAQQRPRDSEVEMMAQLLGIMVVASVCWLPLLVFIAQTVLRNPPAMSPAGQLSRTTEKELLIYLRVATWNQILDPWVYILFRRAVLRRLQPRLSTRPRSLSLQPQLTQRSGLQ
In words: Binding affinity was determined from the inhibition of [3H]-SQ 29,548 binding to Thromboxane A2 receptor in human platelet membranes. The class given is cell membranes. Summed up:
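Radioligand binding to human platelet membranes with [5,6-3H2]-SQ 29,548 as tracer; Kd derived from inhibition of specific binding.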

For experiment [10], the system named is Cavia porcellus. The experiment in a line: Evaluated for the percent inhibition of arachidonate-induced dynamic compliance at 3 min after dosing (0.1 mg/kg iv) in anesthetized guinea pig. The class given is functional. The procedure, abridged: as §2
Experiment [11] is filed under the species Cavia porcellus. In words: Evaluated for its potency in guinea pig trachea (GPT) spirals in the presence of increasing concentrations. The class given is functional. Summed up:
as §1

Experiment [12] is filed under the species Homo sapiens. In words: Evaluated for ability to inhibit platelet aggregation of human platelet-rich plasma (PRP) induced by 11.9-epoxymethano-PGH2. The class given is functional. Particulars: read-out: I50. The procedure, abridged: as §3
The species entered for experiment [13] is Rattus norvegicus. In words: Evaluated for its potency in rat aorta (RA) strips in the presence of increasing concentrations. Type of experiment: functional. Summed up:
as §4

Turning to `CCCCCCCNC1C2CCC(O2)C1C/C=C/CCCC(=O)O` (configuration not stated), the IC50 in the experiment filed under Homo sapiens [1] (Homo sapiens, Plasma) turned out to be 120000 nM.
Consider `CCCCCCCNC(=O)CNC(=O)C1C2CCC(O2)C1C/C=C/CCCC(=O)O` (configuration not stated), for which the IC50 in the experiment listed under Homo sapiens [1] (Homo sapiens, Plasma) amounted to 30000 nM.
Turning to `O=C(O)CCC/C=C/CC1C2CCC(O2)C1NC(=O)CCCc1ccccc1` (configuration not stated), the IC50 in the experiment listed under Homo sapiens [1] (Homo sapiens, Plasma) worked out at 11000 nM.
For the compound `O=C(O)CCC/C=C/CC1C2CCC(O2)C1CNC(=O)CCc1ccccc1` (configuration not stated), in the experiment filed under Homo sapiens [1] (Homo sapiens, Plasma), the IC50 worked out at 3300 nM.
The same measure, in the same setting: with `O=C(O)CCC/C=C/CC1C2CCC(O2)C1CNC(=O)NCc1ccccc1` (configuration not stated) the figure was 26000 nM; with `CCCCCC(=O)NC(C)(C)C(=O)NCC1C2CCC(O2)C1C/C=C/CCCC(=O)O` (configuration not stated), 520000 nM.
In the case of `CCCCCCCCC(=O)NCC(=O)NCC1C2CCC(O2)C1C/C=C/CCCC(=O)O` (configuration not stated), the Kb in the experiment filed under Cavia porcellus [2] (Cavia porcellus, Trachea) is 1.4 nM; in the experiment listed under Rattus norvegicus [9] (Rattus norvegicus, Aorta), 7.1 nM. Besides, the Inhibition came out at 138% in the experiment with Cavia porcellus [3]; 99% in the experiment with Cavia porcellus [4]; 31% with Cavia porcellus [5]; 39% with Cavia porcellus [6]; 252% in the experiment on Cavia porcellus [7]; 98% with Cavia porcellus [10]. Moreover, the IC50 in the experiment listed under Homo sapiens [8] (Homo sapiens, Plasma) is 1100 nM; in the experiment listed under Homo sapiens [1] (Homo sapiens, Plasma) it was 220 nM. The compound further yielded a Kd on Thromboxane A2 receptor of 8.3 nM.
Consider `CCCCCNC(=O)CCC(=O)NC1C2CCC(O2)C1C/C=C/CCCC(=O)O` (configuration not stated), for which the IC50 in the experiment filed under Homo sapiens [1] (Homo sapiens, Plasma) turned out to be 160000 nM.
On the same count and under the same terms, the result for `CCCCOC(=O)NCC(=O)NCC1C2CCC(O2)C1C/C=C/CCCC(=O)O` (configuration not stated) reads 1100 nM.
`CC(C)(C)c1ccc(SCC(=O)NCC(=O)NCC2C3CCC(O3)C2C/C=C/CCCC(=O)O)cc1` (configuration not stated): the Kb in the experiment filed under Cavia porcellus [11] was found to be 0.1 nM; in the experiment listed under Rattus norvegicus [13] it was 1.8 nM. The Inhibition in the experiment with Cavia porcellus [3] is 184%; with Cavia porcellus [4], 98%; in the experiment with Cavia porcellus [5], 43%; in the experiment on Cavia porcellus [6], 26%; in the experiment with Cavia porcellus [7] it was 191%; with Cavia porcellus [10] it was 95%. Further, the IC50 in the experiment listed under Homo sapiens [12] turned out to be 150 nM; in the experiment listed under Homo sapiens [1] (Homo sapiens, Plasma) it was 15 nM. Moreover, binding on Thromboxane A2 receptor was put at a Kd of 4.2 nM.
Turning to `CCCCCCNCC1C2CCC(O2)C1C/C=C/CCCC(=O)O` (configuration not stated), the IC50 in the experiment listed under Homo sapiens [1] (Homo sapiens, Plasma) was found to be 12000 nM.
In the case of `CCCCCC(=O)N(C)CC(=O)NCC1C2CCC(O2)C1C/C=C/CCCC(=O)O` (configuration not stated), the IC50 in the experiment filed under Homo sapiens [1] (Homo sapiens, Plasma) worked out at 3000 nM.
As to `CCCCNC(=O)NCC(=O)NCC1C2CCC(O2)C1C/C=C/CCCC(=O)O` (configuration not stated), the IC50 in the experiment listed under Homo sapiens [1] (Homo sapiens, Plasma) was determined as 1000 nM.
For `O=C(O)CCC/C=C/CC1C2CCC(O2)C1CNNC(=O)Nc1ccccc1` (racemic), the Inhibition in the experiment with Cavia porcellus [3] was determined as 59%; in the experiment with Cavia porcellus [4] it was 97%; with Cavia porcellus [5], 42%; in the experiment with Cavia porcellus [6], 56%; in the experiment with Cavia porcellus [7], 151%; with Cavia porcellus [10] it was 96%. The IC50 in the experiment listed under Homo sapiens [1] came to 90 nM.
Consider `O=C(O)CCC/C=C/CC1C2CCC(O2)C1CNNC(=O)Nc1ccccc1` (single isomer, unassigned; (+)), for which, in the experiment listed under Homo sapiens [1], the IC50 stood at 20 nM.
Turning to `CCCCCCC(=O)NCC(=O)NCC1C2CCC(O2)C1C/C=C/CCCC(=O)O` (single isomer, unassigned; (+)), the Kb in the experiment filed under Cavia porcellus [2] (Cavia porcellus, Trachea) was 174 nM; in the experiment filed under Rattus norvegicus [9] (Rattus norvegicus, Aorta), 326 nM. Also, the IC50 in the experiment filed under Homo sapiens [1] (Homo sapiens, Plasma) was determined as 6600 nM.
With `CCCCCC(=O)NC(C)C(=O)NCC1C2CCC(O2)C1C/C=C/CCCC(=O)O` (stereo in doubt; 48), the IC50 in the experiment filed under Homo sapiens [1] was found to be 53000 nM.
Regarding `CCCCCC(=O)NC(C)C(=O)NCC1C2CCC(O2)C1C/C=C/CCCC(=O)O` (stereo in doubt; 49), in the experiment filed under Homo sapiens [1], the IC50 stood at 900 nM.
With `CCCCCCCC(=O)NCC(=O)NCC1C2CCC(O2)C1C/C=C/CCCC(=O)O` (stereo in doubt; 51), the Kb was determined as 2 nM in the experiment listed under Cavia porcellus [2] and 3.4 nM in the experiment listed under Rattus norvegicus [9]. Further, the Inhibition was 130% in the experiment on Cavia porcellus [3]; 97% in the experiment on Cavia porcellus [4]; 79% in the experiment with Cavia porcellus [5]; 74% in the experiment on Cavia porcellus [6]; 98% with Cavia porcellus [10]. For the same compound, the figures for the IC50 in the experiment filed under Homo sapiens [8] and in the experiment listed under Homo sapiens [1] were 430 nM and 220 nM, respectively. This compound yielded a Kd on Thromboxane A2 receptor of 17.5 nM.
Turning to `O=C(O)Cc1ccc(CCNS(=O)(=O)c2ccc(Cl)cc2)cc1` [DALTROBAN], the IC50 in the experiment listed under Homo sapiens [1] (Homo sapiens, Plasma) is 630 nM.
